Active and inactive are the calls of the source.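 The calls were made as follows, unless noted: active = potentiation averaged over duplicate wells exceeding buffer-only control mean by more than 3 SD; inactive = the rest.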

System in one assay: not listed separately
Nature of the assay: nonspecific flux increase, KCNQ1-free cells – parental CHO cells, counter-screen for KCNQ1 potentiator project (AID 493006;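 active = duplicate-averaged activation above buffer control mean plus 5 SD of those controls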;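 as to activation: fluorescence ratio of max minus min over baseline after K+ and Tl+ depolarization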). The following applies: parental CHO-K1 cells, FluxOR thallium flux, at 10 µM; stronger effect = higher value. Summed up: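 Material: parental CHO-K1 cells, FluxOR dye-loaded; Also added: Potassium/thallium depolarization pulse; Schedule: overnight 37 °C plating, 90 min dye, 20 min dark compound; Signal: kinetic FluxOR fluorescence, 10 s baseline, 110 s after stimulus.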
Background: The purpose of a counterscreen is to sort out artefacts and off-target activity.
On to `CC(NC(=O)CS(=O)(=O)c1ccccc1)c1ccccc1` (centres undefined), for which the outcome was inactive.
For `Fc1cccc2sc(Nc3nnc(-c4ccco4)o3)nc12`, the activation was 354% (active).
Still for that read-out and setting: next, `O=c1c2ccccc2nc(-c2cccc(Cl)c2)n1O`: 358% (active).
The same measure, in the same setting: to `COc1ccc(N=Nc2ccc(O)c3ncccc23)cc1` belongs 176% (active).

The target in the next assay is Potassium voltage-gated channel subfamily KQT member 1 (Homo sapiens) (UniProt P51787). Description: enhancement of KCNQ1 channel thallium flux – FluxOR thallium flux, CHO cells, duplicates, confirmation (AID 493007).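 As to outcome: cells depolarized by a potassium plus thallium sulfate stimulus after compound.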 The following applies: KCNQ1 cell line, FluxOR thallium flux fluorescence, at 10 µM; stronger effect = higher value, % of reference activator effect, buffer zero. The essentials: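 System: KCNQ1-expressing CHO cell line; technique: kinetic thallium influx fluorescence with FluxOR dye, 10 s baseline, 110 s post-stimulus; timing: dye 90 min then compound 20 min, both at room temperature; controls: buffer-only wells as 0% and R-L3 activator as 100%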
Sequence of Potassium voltage-gated channel subfamily KQT member 1 (Homo sapiens) (P51787 whole entry, looked up): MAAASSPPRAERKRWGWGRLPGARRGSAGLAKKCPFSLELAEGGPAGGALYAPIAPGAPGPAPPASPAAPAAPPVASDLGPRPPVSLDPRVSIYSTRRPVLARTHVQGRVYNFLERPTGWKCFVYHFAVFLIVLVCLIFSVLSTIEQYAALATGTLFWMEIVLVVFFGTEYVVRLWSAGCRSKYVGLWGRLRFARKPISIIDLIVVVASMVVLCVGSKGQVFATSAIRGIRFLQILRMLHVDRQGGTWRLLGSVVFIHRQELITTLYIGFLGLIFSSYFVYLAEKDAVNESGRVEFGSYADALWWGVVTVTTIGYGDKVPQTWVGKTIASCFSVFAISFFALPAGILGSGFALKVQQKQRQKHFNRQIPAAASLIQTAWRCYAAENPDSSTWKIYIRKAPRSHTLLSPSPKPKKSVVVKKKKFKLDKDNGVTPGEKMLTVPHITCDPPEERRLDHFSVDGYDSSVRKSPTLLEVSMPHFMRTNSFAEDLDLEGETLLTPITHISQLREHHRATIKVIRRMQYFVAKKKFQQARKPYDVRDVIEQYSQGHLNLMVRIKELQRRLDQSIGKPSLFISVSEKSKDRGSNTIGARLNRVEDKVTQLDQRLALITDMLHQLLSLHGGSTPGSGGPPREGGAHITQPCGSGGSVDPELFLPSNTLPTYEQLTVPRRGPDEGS
`O=C(ONC1=NCCCCC1)c1ccc(Cl)cc1`: the result was inactive.
As to `Cc1ccc(/C=C/C(=O)C2C(=O)c3ccccc3C2=O)cc1`, the potentiation is 58.5% (active).
On to `COc1cccc2sc(NNC(=O)C3COc4ccccc4O3)nc12` (centres undefined), for which the result was inactive.
In the case of `O=S(=O)(CC(CN1CCCC1)N1CCCC1)c1ccc2ccccc2c1` (centres undefined), the result was inactive.
Still for that read-out and setting: to `Cc1nc(NCCc2cnc[nH]2)c2oc3ccccc3c2n1` belongs “inactive”.
`C/C(=N\NC(=S)Nc1cccc(C)c1)c1ccco1`: the potentiation is 35% (active).
`C#CC1(NC(=O)NCCCC)CCCCC1`: the result was inactive.
In the case of `CC(C)(C)C1(O)CC(C(F)(F)F)=NN1C(=O)Cc1ccc([N+](=O)[O-])cc1` (centres undefined), the outcome was inactive.
Same read-out and setting: next, `CN(C)CC(CCCCC(CN(C)C)C(=O)c1ccccc1)C(=O)c1ccccc1` (centres undefined): “inactive”; `Cn1ccnc1C(OC(=O)c1ccc(Cl)cc1)C(F)(F)F` (centres undefined): “inactive”.
Take `COC(=O)C1=NN(C(=O)c2ccc(Cl)cc2)C(O)(c2ccccc2)C1` (centres undefined): the potentiation is 150% (active).
For `C=CCn1c(O)c(N=NC(=S)Nc2cccc(OC)c2)c2ccccc21`, the potentiation was 85.5% (active).
As for `Cc1ccc(C)c(N2CCN(C(=O)CCS(=O)(=O)c3ccc4c(c3)NC(=O)CO4)CC2)c1`, the outcome was inactive.
For the compound `COC(=O)CSc1nc(N)c2c3c(sc2n1)C(c1ccccc1)SC(c1ccccc1)C3` (centres undefined), the outcome was inactive.
Same read-out and setting: to `CC(=O)c1c(C)[nH]c(C(=O)Nc2cccc(C(F)(F)F)c2)c1C` belongs “inactive”.
In the case of `O=C(Nc1ccc2[nH]c(=S)sc2c1)Nc1ccccc1F`, the potentiation is 68% (active).
Turning to `Cc1noc(C)c1CSc1ncnc2sc(C)c(C)c12`, the result was inactive.
On the same count and under the same terms, to `Cc1ccc2nc(SCC(=O)N3CCN(C(=O)c4ccco4)CC3)[nH]c2c1` belongs “inactive”.
The same measure, in the same setting: next, `Cc1ccc2sc(N(CCCN(C)C)C(=O)CCS(=O)(=O)c3ccccc3)nc2c1C`: “inactive”.
Turning to `Cc1sc(-n2c(C)cc(/C=C3\SC(=S)NC3=O)c2C)c(C#N)c1C`, the potentiation is 36% (active).
For the compound `CCOC(=O)C(=Cc1cc(=O)c(OC)co1)C(=O)OCC`, the outcome was inactive.
On the same count and under the same terms, next, `CC(=O)OC1OCCOC1NC(=S)Nc1ccc(C)cc1` (centres undefined): “inactive”.
For the compound `C=CCn1c(=S)[nH]c2sc3c(c2c1=O)CCCC3`, the potentiation is 97% (active).
Consider `CCC1CCC2(CC1)NNC(=S)NN2`, for which the outcome was inactive.
Regarding `CCOC(=O)c1oc2c(CN3CCCCC3C)c(O)ccc2c(=O)c1-c1ccc(OC)c(OC)c1` (centres undefined), the result was inactive.
For `Cc1cccc(-c2nnc(NC(=O)c3ccc(Cl)cc3)o2)c1`, the potentiation was 30% (active).
As for `Oc1c(N=NC(=S)Nc2ccccc2F)c2ccccc2n1Cc1ccc(F)cc1`, the potentiation was 19.5% (active).
The same measure, in the same setting: next, `CCCn1c(N)c(C(=O)CSc2nc(C)nc3sc(C)c(C)c23)c(=O)[nH]c1=O`: 23% (active).
Turning to `O=C(NC(=S)Nc1ccccc1Br)c1ccco1`, the outcome was inactive.
For `CCOc1ccc(NC(=S)NC(=O)c2ccco2)cc1`, the potentiation was 29% (active).
Still for that read-out and setting: to `Cc1ccc2nc(NC(=S)NC(=O)c3ccco3)sc2c1` belongs 138% (active).
Turning to `COc1cccc(OC)c1C(=O)Nc1cccc(-c2ccc3nncn3n2)c1`, the outcome was inactive.
Still for that read-out and setting: to `C=C(C)CNC(=O)c1ccc(OC2CCN(C(=O)COC)CC2)cc1` belongs “inactive”.
For the compound `CCOc1ccc(-n2cc(-c3ccccc3)c3c(=S)nc[nH]c32)cc1`, the potentiation is 192% (active).
Turning to `CCc1ccc(NC(=O)C(=O)NNC(=O)COc2cccc(OC)c2)cc1`, the potentiation was 76% (active).
With `COC(=O)c1ccc(COC(=O)c2ccccc2OC)cc1`, the outcome was inactive.
Consider `CC(NC(=O)CS(=O)(=O)c1ccccc1)c1ccccc1` (centres undefined), for which the result was inactive.
As for `Fc1cccc2sc(Nc3nnc(-c4ccco4)o3)nc12`, the potentiation was 100% (active).
For the compound `O=c1c2ccccc2nc(-c2cccc(Cl)c2)n1O`, the potentiation is 100% (active).
Still for that read-out and setting: to `COc1ccc(N=Nc2ccc(O)c3ncccc23)cc1` belongs 90% (active).

For the next assay, the target named is Potassium voltage-gated channel subfamily KQT member 2 (Rattus norvegicus) (UniProt O88943). Description: KCNQ2 thallium flux enhancement – KCNQ2-CHO-K1 cells, selectivity assay for KCNQ1 potentiator project (AID 493009;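 active = mean duplicate potentiation above the buffer control mean plus 5 SD of buffer wells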;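 also: assay conditions were tuned for KCNQ1 rather than KCNQ2 modulators; signal is max minus min fluorescence divided by baseline after thallium stimulus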). Particulars: FluxOR thallium flux fluorescence, at 10 µM; stronger effect = higher value, scaled: buffer 0, activator control 100.
Sequence of Potassium voltage-gated channel subfamily KQT member 2 (Rattus norvegicus) (O88943 whole entry, looked up): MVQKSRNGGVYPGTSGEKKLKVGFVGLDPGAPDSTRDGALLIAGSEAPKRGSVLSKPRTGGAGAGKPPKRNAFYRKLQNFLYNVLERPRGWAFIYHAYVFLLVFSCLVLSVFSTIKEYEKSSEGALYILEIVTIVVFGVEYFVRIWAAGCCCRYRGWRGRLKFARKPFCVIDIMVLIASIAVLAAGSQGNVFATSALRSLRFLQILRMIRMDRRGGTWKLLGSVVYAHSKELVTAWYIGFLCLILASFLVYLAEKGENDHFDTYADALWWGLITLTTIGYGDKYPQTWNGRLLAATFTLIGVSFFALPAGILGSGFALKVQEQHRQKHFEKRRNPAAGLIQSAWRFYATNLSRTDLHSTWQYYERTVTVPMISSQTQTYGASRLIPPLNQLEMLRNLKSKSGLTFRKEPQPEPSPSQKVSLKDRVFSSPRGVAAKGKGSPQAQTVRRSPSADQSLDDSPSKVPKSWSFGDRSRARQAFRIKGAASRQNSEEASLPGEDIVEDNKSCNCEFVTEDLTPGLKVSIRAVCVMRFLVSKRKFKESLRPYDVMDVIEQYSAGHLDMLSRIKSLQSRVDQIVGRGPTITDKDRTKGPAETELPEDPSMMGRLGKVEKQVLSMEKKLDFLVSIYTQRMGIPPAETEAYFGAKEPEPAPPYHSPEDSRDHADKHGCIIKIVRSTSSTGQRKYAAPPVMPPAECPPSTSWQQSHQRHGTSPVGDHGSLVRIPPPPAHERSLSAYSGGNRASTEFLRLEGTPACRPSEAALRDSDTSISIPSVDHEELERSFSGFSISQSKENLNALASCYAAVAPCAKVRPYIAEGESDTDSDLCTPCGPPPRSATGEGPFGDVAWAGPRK
`O=C(ONC1=NCCCCC1)c1ccc(Cl)cc1`: the result was inactive.
With `Cc1ccc(/C=C/C(=O)C2C(=O)c3ccccc3C2=O)cc1`, the potentiation was 206% (active).
Consider `COc1cccc2sc(NNC(=O)C3COc4ccccc4O3)nc12` (centres undefined), for which the result was inactive.
On the same count and under the same terms, next, `O=S(=O)(CC(CN1CCCC1)N1CCCC1)c1ccc2ccccc2c1` (centres undefined): “inactive”.
The same measure, in the same setting: to `Cc1nc(NCCc2cnc[nH]2)c2oc3ccccc3c2n1` belongs “inactive”.
Take `C/C(=N\NC(=S)Nc1cccc(C)c1)c1ccco1`: the potentiation is 166% (active).
As for `C#CC1(NC(=O)NCCCC)CCCCC1`, the outcome was inactive.
The same measure, in the same setting: next, `CC(C)(C)C1(O)CC(C(F)(F)F)=NN1C(=O)Cc1ccc([N+](=O)[O-])cc1` (centres undefined): “inactive”; `CN(C)CC(CCCCC(CN(C)C)C(=O)c1ccccc1)C(=O)c1ccccc1` (centres undefined): “inactive”.
As for `Cn1ccnc1C(OC(=O)c1ccc(Cl)cc1)C(F)(F)F` (centres undefined), the result was inactive.
With `COC(=O)C1=NN(C(=O)c2ccc(Cl)cc2)C(O)(c2ccccc2)C1` (centres undefined), the potentiation was 392% (active).
Same read-out and setting: to `C=CCn1c(O)c(N=NC(=S)Nc2cccc(OC)c2)c2ccccc21` belongs 271% (active).
For the compound `Cc1ccc(C)c(N2CCN(C(=O)CCS(=O)(=O)c3ccc4c(c3)NC(=O)CO4)CC2)c1`, the outcome was inactive.
On to `COC(=O)CSc1nc(N)c2c3c(sc2n1)C(c1ccccc1)SC(c1ccccc1)C3` (centres undefined), for which the outcome was inactive.
On the same count and under the same terms, to `CC(=O)c1c(C)[nH]c(C(=O)Nc2cccc(C(F)(F)F)c2)c1C` belongs “inactive”.
Turning to `O=C(Nc1ccc2[nH]c(=S)sc2c1)Nc1ccccc1F`, the potentiation was 240% (active).
On to `Cc1noc(C)c1CSc1ncnc2sc(C)c(C)c12`, for which the outcome was inactive.
Regarding `Cc1ccc2nc(SCC(=O)N3CCN(C(=O)c4ccco4)CC3)[nH]c2c1`, the result was inactive.
For `Cc1ccc2sc(N(CCCN(C)C)C(=O)CCS(=O)(=O)c3ccccc3)nc2c1C`, the outcome was inactive.
Still for that read-out and setting: to `Cc1sc(-n2c(C)cc(/C=C3\SC(=S)NC3=O)c2C)c(C#N)c1C` belongs “inactive”; to `CCOC(=O)C(=Cc1cc(=O)c(OC)co1)C(=O)OCC`, “inactive”.
The same measure, in the same setting: to `CC(=O)OC1OCCOC1NC(=S)Nc1ccc(C)cc1` (centres undefined) belongs “inactive”.
As to `C=CCn1c(=S)[nH]c2sc3c(c2c1=O)CCCC3`, the potentiation was 294% (active).
Regarding `CCC1CCC2(CC1)NNC(=S)NN2`, the result was inactive.
Same read-out and setting: next, `CCOC(=O)c1oc2c(CN3CCCCC3C)c(O)ccc2c(=O)c1-c1ccc(OC)c(OC)c1` (centres undefined): “inactive”.
On to `Cc1cccc(-c2nnc(NC(=O)c3ccc(Cl)cc3)o2)c1`, for which the potentiation was 155% (active).
As to `Oc1c(N=NC(=S)Nc2ccccc2F)c2ccccc2n1Cc1ccc(F)cc1`, the outcome was inactive.
On to `CCCn1c(N)c(C(=O)CSc2nc(C)nc3sc(C)c(C)c23)c(=O)[nH]c1=O`, for which the potentiation is 194% (active).
On to `O=C(NC(=S)Nc1ccccc1Br)c1ccco1`, for which the outcome was inactive.
Regarding `CCOc1ccc(NC(=S)NC(=O)c2ccco2)cc1`, the potentiation is 180% (active).
Regarding `Cc1ccc2nc(NC(=S)NC(=O)c3ccco3)sc2c1`, the potentiation is 325% (active).
Consider `COc1cccc(OC)c1C(=O)Nc1cccc(-c2ccc3nncn3n2)c1`, for which the outcome was inactive.
Regarding `C=C(C)CNC(=O)c1ccc(OC2CCN(C(=O)COC)CC2)cc1`, the outcome was inactive.
Regarding `CCOc1ccc(-n2cc(-c3ccccc3)c3c(=S)nc[nH]c32)cc1`, the potentiation was 389% (active).
Same read-out and setting: to `CCc1ccc(NC(=O)C(=O)NNC(=O)COc2cccc(OC)c2)cc1` belongs 251% (active).
Regarding `COC(=O)c1ccc(COC(=O)c2ccccc2OC)cc1`, the outcome was inactive.
In the case of `CC(NC(=O)CS(=O)(=O)c1ccccc1)c1ccccc1` (centres undefined), the result was inactive.
Consider `Fc1cccc2sc(Nc3nnc(-c4ccco4)o3)nc12`, for which the potentiation was 381% (active).
Consider `O=c1c2ccccc2nc(-c2cccc(Cl)c2)n1O`, for which the potentiation was 327% (active).
Take `COc1ccc(N=Nc2ccc(O)c3ncccc23)cc1`: the potentiation was 249% (active).

Values taken from PubChem BioAssay.
